Insulin prom act: TRM-6 insulin promoter activation; TRM-6 cells (human fetal islet line), insulin promoter eGFP reporter, imaging; plate-scaled: unstimulated 0, stimulated control 100; activation, % at 2 µM; actives 0.81% (n = 130,000); AID 1296;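 active = activation at 2 µM above a set limit, confirmed on inspection of the cell images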;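 note: share of cells whose green reporter signal exceeds an intensity cutoff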
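Assay system: TRM-6 human fetal islet cells, insulin promoter–eGFP reporter; Also added: 0.75 µM tamoxifen as reporter inducer; Schedule: 15 h tamoxifen pre-treatment, 48 h compound treatment at 37 °C; Signal: fixed-cell fluorescence microscopy, eGFP plus Hoechst; Read-out: percent activation from GFP-positive cell fraction; Control set: stimulated and unstimulated wells.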
Numbers stand for hits; i = inactive. This is one part of a sample in which hits are shown more often than they occur.

SMILES | Insulin prom act
Cc1ccc(NC(=O)C2CCCN2C(=O)Oc2ccccc2)cc1C (stereo not drawn) | i
CC(=O)Nc1ccc(S(=O)(=O)NCc2csc(-c3cccnc3)n2)cc1 | i
CCOc1ccc(C(=O)N(Cc2ccc(OC)cc2)Cc2cc3cc(OC)ccc3[nH]c2=O)cc1 | i
CCOC(=O)c1cnc(SC)nc1Sc1cc(Cl)ccc1Cl | i
O=C(Nc1ccccc1)O/N=C/c1ccccc1Cl | 87
CSc1nsc(SC)c1C(=O)N1CCN(S(=O)(=O)c2ccc(C)cc2)C1C (stereo not drawn) | 125.0
COCC(C)NC(=O)c1cccc(Cl)c1 (stereo not drawn) | i
COc1cc([N+](=O)[O-])ccc1NC(=O)CCCOc1cccc(C)c1 | i
COc1cccc(CNC(=O)c2ccc(S(=O)(=O)N3CCCC3)cc2)c1 | i
CC(C(=O)NCC1CCCCC1)N1CCN(S(=O)(=O)/C=C/c2ccccc2)CC1 (stereo not drawn) | i
CCOC(=O)Cc1c(C)nc2c(-c3ccccc3)c(-c3ccccc3)[nH]n2c1=O | i
CCOc1ccccc1NC(=O)C1CCN(C(=O)NCc2ccccc2)CC1 | i
O=C(Cn1c(=O)oc2ccccc21)c1ccccc1 | i
CN(C)CCNc1ncnc2ccccc12 | i
COc1cc(/C(C)=N/NC(=O)C(O)(c2ccccc2)c2ccccc2)ccc1O | i
CCN1CCCC1CNCc1ccccc1OCc1ccc(F)cc1 (stereo not drawn) | 97.2
COc1cc(OC)cc(-c2nnc(SCC(=O)N3CCOCC3)o2)c1 | i
Cc1ccc(S(=O)(=O)NCC(=O)OCC(=O)Nc2cccc(S(=O)(=O)NC3=NCCCCC3)c2)cc1 | i
Cc1ccc(N=Nc2ccc(O)c3ncccc23)cc1C | 279
CCOC(=O)c1ccccc1NC(=O)CSc1ccccc1 | i
CCCCc1ccc(S(=O)(=O)N2CCN(C(=O)c3ccco3)CC2)cc1 | i
O=C(Nc1ccccc1-c1nnn(CC(=O)N2CCCc3ccccc32)n1)c1ccc(Cl)cc1 | i
COc1ccc(N(C(C)=O)S(=O)(=O)c2cccs2)cc1 | 506.3
CCNC(=O)c1ccc(N(C)S(=O)(=O)c2cccs2)cc1 | i
Cc1ccc(N2CCN(c3ccc(NC(=O)CCC(=O)O)cc3)CC2)cc1 | i
SMILES | Insulin prom act
c1ccc(-c2nc(-n3nc4ccccc4n3)nc3ccccc23)cc1 | 146
CCN(CC)S(=O)(=O)c1ccc2c3c(cccc13)C(=O)N2 | i
CN(CC(=O)NC1CCCc2ccccc21)S(=O)(=O)c1cccs1 (stereo not drawn) | i
N#CCCn1cc(C(=O)Nc2ccccc2Br)c(-c2cccs2)n1 | 457.1
CC1Nc2ccccc2C(=O)N1NC(=O)c1ccc(Br)cc1 (stereo not drawn) | i
Clc1ccc(CO/N=C2\CCCc3nonc32)cc1 | i
COc1ccc(/C=C2\NC(=S)N(CC3CCCO3)C2=O)c(OC)c1C (stereo not drawn) | i
O=C(CSc1nnc(Cc2cccs2)n1Cc1ccco1)Nc1cc(Cl)cc(Cl)c1 | i
Cc1cc(C)c2nc(Cl)c(CN(Cc3ccco3)C(=O)Nc3ccccc3C)cc2c1 | i
Cc1cc(C)c(NC(=O)C2CCCN2C(=O)NC2CCCCC2)c(C)c1 (stereo not drawn) | i
COc1ccc(OC)c(NC(=O)C2CCCN(S(=O)(=O)c3cccc4nsnc34)C2)c1 (stereo not drawn) | i
O=C(CCSc1ccccc1)N1CCN(C(=O)c2ccco2)CC1 | i
CCOC(=O)c1ccc(CNCc2ccc(Br)cc2)cc1 | i
Cc1ccccc1CC1(CO)CCCN(C(=O)c2ccc3ncccc3c2)C1 (stereo not drawn) | 228
COc1cc2c(cc1OC)/C(=C/c1ccc(Br)cc1)C(=O)OC2 | i
COC(=O)[C@@H]1CC[C@H](C)[C@@H](c2ccc(C)cc2)N1C(=O)c1ccc(/C=N/OCC[C@@H]2C=C[C@H](OC(C)=O)[C@@H](COC(C)=O)O2)cc1 | i
COc1cccc(C2CC(c3ccc(NS(C)(=O)=O)cc3)=NN2C(=O)c2ccccc2)c1OC (stereo not drawn) | i
Cc1cccc(OCC(=O)N/N=C2/SCC(=O)N2Cc2ccco2)c1 | i
CCCN(Cc1cc2cc(C)ccc2[nH]c1=O)C(=O)c1cccc(OC)c1 | 197
O=C(Nc1ccc([N+](=O)[O-])cc1Br)c1cccnc1 | i
COC(=O)C1CC(O)CN1C(=O)NC1CCCCC1 (stereo not drawn) | i
CCCN(Cc1cc2cc(C)ccc2[nH]c1=O)S(C)(=O)=O | i
COc1ccc(-c2[nH]ncc2CNCCc2ncccc2C)cc1F | i
Cc1cc(NC(=O)C2CCCN2C(=O)Nc2cccc(Cl)c2)ccc1-n1cnnn1 (stereo not drawn) | i
O=C(COC(=O)CCc1ccc(S(=O)(=O)N2CCOCC2)cc1)NCc1ccccc1Cl | i
SMILES | Insulin prom act
COc1ccc(C(=O)N2CCCC(c3ccccc3)C2)cc1 (stereo not drawn) | 136.4
CCOc1ccc(C=NC23CN4CN(CN(C4)C2)C3)cc1 | 191
COc1ccc(CC(=O)Nc2c3c(nn2-c2ccccc2C)CS(=O)C3)cc1 (stereo not drawn) | 456
COCCCNC(=O)CSc1nc2c(sc3ccccc32)c(=O)n1CCCC(=O)NCC1CCCO1 (stereo not drawn) | i
COc1ccccc1N(C(=O)c1ccncc1)c1nc(-c2ccc([N+](=O)[O-])cc2)cs1 | i
O=C1c2ccccc2C(=O)N1c1ccc(Cl)cn1 | i
Cc1ccc(C(=O)COC(=O)CNC(=O)C(c2ccccc2)c2ccccc2)cc1[N+](=O)[O-] | i
Cc1ccc(C2CC(=O)NC(SCC(=O)Nc3nccs3)=C2C#N)cc1 (stereo not drawn) | i
CC(C)=CCCC1=CCC(/C=N/NC(N)=O)C(C)C1 (stereo not drawn) | i
CC(C)(C)c1csc(NC(=O)Cn2c(=O)oc3ccccc32)n1 | 429.4
COc1cc(C(=O)NCC(=O)N/N=C(C)\C=C\c2ccccc2)cc(OC)c1OC | i
CCCCOC(=O)/C(=C\c1ccc([N+](=O)[O-])o1)NC(=O)c1ccccc1 | i
CCOc1cc(CNCCCN2CCOCC2)cc(Br)c1OCc1ccccc1Cl | i
O=C(NCc1ccccn1)c1c(Cl)cccc1Cl | i
NC(=O)NC(=O)CSc1cccc(C(F)(F)F)c1 | i
O=C(CN1C(=O)NC2(CCCCCC2)C1=O)Nc1ccc(S(=O)(=O)N2CCOCC2)cc1 | i
CC(C)C(=O)NC(NC(=O)C(C)C)c1ccc([N+](=O)[O-])cc1 | i
Cn1c2ccccc2n2c(=O)c(=O)n(CC(=O)c3ccc(Cl)cc3)nc12 | i
O=C(c1ccco1)N1CCN(S(=O)(=O)c2cccs2)CC1 | i
COc1ccc(N2CCN(C(=O)CCCSc3nc4ccccc4[nH]3)CC2)cc1 | i
O=C(Nc1cc(C(F)(F)F)ccc1N1CCOCC1)c1cncc(Br)c1 | i
CCN1CCN(c2nc3ccccc3nc2C(C#N)C(=O)OC2CCCCC2)CC1 (stereo not drawn) | i
Cc1cc(C)c(NC(=O)CN2C(=O)NC3(CCCCC3)C2=O)c(C)c1 | i
CCC(CC)c1nnc(NC(=O)[C@@H](NC(=O)c2cccc(C)c2)C(C)C)s1 | i
Cc1cc(NC(=O)Cn2cc(C(F)(F)F)cc(Cl)c2=O)no1 | i
COc1cc(CNCc2cccs2)ccc1OCC(=O)NC(C)(C)C | 125
COc1cccc(-c2nnc(NC(=O)c3ccc4ncsc4c3)o2)c1 | i
Cc1ccc(-c2nnn(CC(=O)N(c3ccccc3)C(C(=O)NC(C)(C)C)c3cccs3)n2)o1 (stereo not drawn) | i
COc1cc(C(=O)Nc2cnc(NC(=O)C(C)C)cc2C)cc(OC)c1OC | i
